High-throughput results as filed in PubChem BioAssay.
Rows were chosen to be rich in hits. Some 2.1% of all compounds tested hit in one or more screens of this group.
APJ agonist: agonists of human apelin receptor APJ, primary screen, CHO-K1 cells, PathHunter beta-arrestin, luminescence. 0% DMSO wells, 100% apelin. activation, % at 20 µM. 0.11% of 330,000 active. AID 2520, 2010. P35414;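 active = activation more than six SD over the plate average, tested at 20 µM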;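 also: 0% = DMSO alone and 100% = apelin-13 at 10 nM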
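Test system – PathHunter CHO-K1 APJ (AGTRL-1) beta-arrestin reporter cells · Input – 1000 cells/well · Compound – single test compound dose, 20 µM final, 1% DMSO · Times – compound stimulation 90 min at 25 °C, detection 60 min · Technique – beta-gal luminescence · Read-out basis – APJ–arrestin association signal · Control set – negative DMSO alone, positive Apelin-13 at 10 nM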
CXCR6 block: CXCR6 receptor inhibitors, primary screen, cell-based, beta-arrestin, luminescence, CHO-K1 PathHunter, 1536-well. C-X-C chemokine receptor type 6 (Homo sapiens), O00574. inhibition, % at 20 µM. 0.36% of 360,000 active. AID 602244, 2012; in the data active = inhibition above about 34%, passing the limit was not always enough;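 also: antagonist mode with CXCL16 agonist at 10 nM final; 0% = 10 nM CXCL16 with DMSO and 100% = unstimulated wells without agonist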
Target sequence (O00574 whole entry, looked up): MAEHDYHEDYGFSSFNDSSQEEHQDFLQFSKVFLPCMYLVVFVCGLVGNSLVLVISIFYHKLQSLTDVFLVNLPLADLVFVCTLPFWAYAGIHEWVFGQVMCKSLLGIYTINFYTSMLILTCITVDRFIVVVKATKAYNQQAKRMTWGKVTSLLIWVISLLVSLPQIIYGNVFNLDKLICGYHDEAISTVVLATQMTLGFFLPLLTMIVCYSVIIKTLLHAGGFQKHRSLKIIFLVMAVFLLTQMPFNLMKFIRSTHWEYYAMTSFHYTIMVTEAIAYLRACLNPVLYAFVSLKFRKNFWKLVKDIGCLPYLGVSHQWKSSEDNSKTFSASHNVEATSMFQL
HTR2A ag: mouse Htr2a agonists via beta-arrestin recruitment, primary screen, cell-based, luminescence; 0.66% of 360,000 active; CHO-K1 mHTR2A beta-arrestin complementation; percent of 30 µM serotonin response; activation, % at 7.6 µM; AID 624169, 2012;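 active = activation above a run cutoff, the mean activation of all tested compounds plus 3 SD, cut at about 14% in these data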;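 also: 0% = plate median of compound wells and 100% = 30 µM serotonin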
APJ antagonist: antagonists of human apelin receptor APJ, primary screen, CHO-K1 cells, beta-arrestin complementation, luminescence; P35414; inhibition, % at 20 µM; 0.32% of 330,000 active;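 active = inhibition above about 40% at 20 µM, limit read from the data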;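 also: cells challenged with 10 nM apelin-13 agonist together with compound; plate controls were apelin-13 plus DMSO wells for no effect and DMSO wells lacking apelin-13 for full effect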
EBI2 block: EBI2 receptor antagonists, beta-arrestin recruitment, primary screen, cell-based, luminescence, 7a,25-OHC stimulation, uHTS. 7a,25-OHC stimulated. 0.81% of 360,000 active. inhibition, % at 5 µM. G-protein coupled receptor 183 (Homo sapiens), P32249; in the data active = inhibition above about 38%;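 also: enzyme fragment complementation signal reports receptor beta-arrestin coupling in cells; 0% = agonist plus DMSO wells and 100% = wells without agonist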
CCR6 antagonist: CCR6 receptor antagonists, primary screen, cell-based, CHO-K1, luminescence, beta-arrestin, uHTS; AID 493098, 2011; inhibition, % at 20 µM; 0.49% of 340,000 active; C-C chemokine receptor type 6 (Homo sapiens), P51684; CHO-K1 CCR6 PathHunter beta-arrestin, CCL20-stimulated;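 active = compounds whose inhibition of the agonist-driven luminescence signal at 20 µM reaches about 50%, limit read from the data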;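 also: cells stimulated with CCL20 at 14 nM final; plate controls were DMSO with CCL20 for no effect and DMSO without agonist for full effect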
OPRM1 ag: OPRM1 agonists via beta-arrestin recruitment, confirmation, counter-screen for mouse HTR2A agonist project, cell-based, luminescence, single concentration; shares compounds with HTR2A ag; U2OS OPRM1 beta-arrestin PathHunter; DMSO 0%, DAMGO 9.3 µM 100%; activation, % at 9.3 µM; 5.3% of 2,300 active;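 active = mean activation above the mean of DMSO-only wells plus 3 SD, cut at about 0.5% in these data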
m5-HT2A ag conf: mouse HTR2A agonists, beta-arrestin recruitment, confirmation, cell-based, luminescence, CHO-K1 PathHunter, triplicate; shares compounds with HTR2A ag; DMSO 0%, 30 µM serotonin 100%; activation, % at 7.6 µM; 19% of 2,300 active; AID 624381, 2012;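 active = mean activation across triplicates above the hit threshold derived in the original primary screen, cut at about 15% in these data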
An asterisk follows results filed as active; . = no result given.

SMILES	APJ agonist	CXCR6 block	HTR2A ag	APJ antagonist	EBI2 block	CCR6 antagonist	OPRM1 ag	m5-HT2A ag conf
COc1ccccc1NC(=O)CSc1nnc(Cc2cccs2)n1C	-0.7	0.0	6.5	8.3	-3.9	6.8	.	.
Cc1noc(C)c1S(=O)(=O)N(CC(=O)NCc1ccccc1)c1ccc(C(C)C)cc1	2.5	12.7	8.2	13.7	20.1	18.8	.	.
O=C(NCC(=O)N1CCN(S(=O)(=O)c2ccc3c(c2)OCCO3)CC1)c1ccccc1F	0.3	-4.4	15.5*	-1.8	-2.6	7.3	-0.5	-2.9
COCCn1c(-c2ccccc2)nc2oc3cc(OC)ccc3c(=O)c2c1=O	3.5	-7.1	-4.4	-15.2	-3.8	-0.4	.	.
Cc1nn2cc(-c3ccccc3)nc2[nH]c1=O	-3.6	4.1	1.5	-6.3	-8.4	-3.2	.	.
COc1cc(/C=C2/S/C(=N/S(=O)(=O)c3ccccc3)NC2=O)c([N+](=O)[O-])cc1OC	-2.3	-2.3	18.3*	-4.1	7.6	18.3	-0.7	-4.6
Cc1cccc(/C(N)=N/OC(=O)c2ccncc2)c1	2.4	-8.6	24.6*	-13.1	-5.3	-1.1	0.6*	0.7
CCN1CCN(c2nc3c(C)cccn3c(=O)c2/C=C(\C#N)S(=O)(=O)c2ccc(C)cc2)CC1	-4.1	15.8	-11.1	12.4	9.7	20.7	.	.
CCOC(=O)C1(CCCc2ccccc2)CCN(Cc2ccn[nH]2)CC1	-4.3	5.4	14.8*	0.6	-22.9	-1.9	-0.5	-5.4
COCC1CCN(C(=O)C2CCC(=O)N(C3CCCC3)C2)CC1 (stereo not given)	-4.7	-3.5	15.2*	15.0	-11.9	16.0	-0.2	1.2
Cn1nc(-c2ccc(Cl)cc2)c2cc(C(=O)N3CCN(c4ccccc4)CC3)sc21	1.1	-2.1	-6.3	11.8	14.7	7.9	.	.
Cc1noc(C)c1S(=O)(=O)N1CCC(C(=O)N2CCC(N3CCCCC3)CC2)CC1	-5.1	0.2	34.5*	1.0	-2.0	8.8	-0.5	-4.1
C/C=C/C(=O)OCC(=O)Nc1nc2ccc(C)cc2s1	-4.2	1.2	25.8*	17.6	-4.7	15.2	-0.6	-3.5
O=C(COc1ccccc1)Nc1nnc(-c2ccc3c(c2)CCCC3)o1	-3.8	11.8	-0.5	-66.9	-1.6	14.1	.	.
COc1ccc(C(=O)Nc2cnc(NC(=O)c3cccs3)cc2C)cc1	0.4	-7.6	5.5	-1.7	-3.9	11.1	.	.
CC(NC(=O)CN(c1ccc(Cl)cc1)S(C)(=O)=O)c1ccccc1 (stereo not given)	-3.5	27.3	0.5	20.3	-4.1	6.1	.	.
COCCOC(=O)c1c(N)n(CCCN2CCOCC2)c2nc3ccccc3nc12	-5.2	7.9	2.8	-5.8	-5.7	5.1	.	.
COc1ccc(S(=O)(=O)N(C)CC(=O)N2CCCCCC2)cc1	-2.2	-6.2	36.4*	5.5	-14.9	1.3	-0.6	4.0
Cc1cccc(N2CCN(C(=O)c3cccs3)CC2)c1C	-1.7	6.3	2.6	-12.0	-43.5	12.6	.	.
COC(=O)Cc1c(C)c2ccc(OCC(=O)N3CCCC(C)C3)c(C)c2oc1=O (stereo not given)	1.2	1.1	15.1*	4.3	-1.6	6.1	-0.6	4.6
